Measured values published in ChEMBL document CHEMBL3616374, “Structure-Activity Relationship Studies of Orally Active Antimalarial 2,4-Diamino-thienopyrimidines” (J Med Chem, 2015).
In brackets after ≈: the same amount, converted by molar mass.

What was measured:
[1] = tested on: Plasmodium falciparum; assay: Antiplasmodial activity against multidrug-sensitive Plasmodium falciparum NF54 by [3H]-hypoxanthine incorporation assay; type: functional, organism-based
Outline: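 IC50 against P. falciparum NF54 was run with chloroquine and artesunate as reference drugs in every experiment. Values are the mean of at least 2 independent experiments.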

[2] = tested on: Plasmodium falciparum; assay: Antiplasmodial activity against multidrug-resistant Plasmodium falciparum K1 by [3H]-hypoxanthine incorporation assay; type: functional, organism-based
Outline: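 In vitro IC50 against the multidrug-resistant K1 strain of P. falciparum. Chloroquine and artesunate were run as reference drugs in every experiment. Values are means of ≥2 independent experiments.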

[3] = Solubility of the compound in 0.01 M HCl at pH 2; type: physicochemical
Outline: (§1)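 Solubility was measured by a scaled-down shake flask method.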

[4] = Solubility of the compound in phosphate buffer at pH 6.5; type: physicochemical; outline: as §1
[5] = Metabolic stability of the compound in human liver microsomes at 0.1 uM after 30 mins by LC-MS/MS analysis; type: ADME; settings: read-out: Stability
Outline: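 A one-point microsomal stability assay was used, expressed as the percentage of parent compound remaining after 30 min incubation.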

[6] = Degradation half-life in human liver microsomes at 0.1 uM by LC-MS/MS analysis; type: ADME
[7] = Intrinsic clearance in human liver microsomes assessed per mg of protein at 0.1 uM by LC-MS/MS analysis; type: ADME; settings: read-out: CLH
[8] = Partition coefficient, log D of the compound at pH 7.4 by HPLC chromatographic method; type: physicochemical; settings: octanol/water
Outline: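 logD was estimated by HPLC-DAD-MS.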

[9] = target: Voltage-gated inwardly rectifying potassium channel KCNH2 (Homo sapiens, UniProt Q12809); assay: Inhibition of human ERG expressed in CHO cells by patch clamp electrophysiology assay; type: cell-based
[10] = tested on: Vero; assay: Cytotoxicity against African green monkey Vero cells after 48 hrs by MTT assay; type: cell-based; settings: chlorocebus sabaeus
[11] = Selectivity index ratio of IC50 for African green monkey Vero cells to IC50 for Plasmodium falciparum NF54; type: functional
[12] = tested on: Mus musculus; assay: Acute toxicity in GFP-transfected Plasmodium berghei ANKA infected NMRI mouse at 50 mg/kg, po qd for 4 days; type: organism-based; settings: in vivo, 96 h
Outline: (§2)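 P. berghei-infected mice dosed orally at 50 mg/kg once daily for 4 days. Compound was dissolved or suspended in a standard non-solubilizing HPMC suspension vehicle. Mice were watched for acute toxicity after dosing. Parasitemia reduction was calculated against untreated infected controls, and survival was recorded as mean survival time in days.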

[13] = tested on: Mus musculus; assay: Dose normalized AUC (0 to 5 hrs) in BALB/C mouse at 50 mg/kg, po; type: ADME, organism-based; settings: in vivo
[14] = Cmax in BALB/C mouse at 50 mg/kg, po; type: ADME, organism-based; design: dose 50 mg/kg, route oral; settings: in vivo
[15] = AUC (0 to 24 hrs) in BALB/C mouse at 50 mg/kg, po; type: ADME, organism-based; design: time < 24 hr, dose 50 mg/kg, route oral; settings: in vivo
[16] = tested on: Plasmodium berghei; assay: Antimalarial activity against GFP-transfected Plasmodium berghei ANKA infected in NMRI mouse assessed as mean survival time at 50 mg/kg, po qd for 4 days by flow cytometry analysis; type: functional; outline: as §2
[17] = tested on: Plasmodium berghei; assay: Antimalarial activity against GFP-transfected Plasmodium berghei ANKA infected in NMRI mouse assessed as reduction of parasitemia in blood at 50 mg/kg, po qd for 4 days by flow cytometry analysis; type: functional; design: scale not given: the % may be the effect or the level left
Outline: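 In P. berghei-infected mice, compound was dissolved or suspended in a standard non-solubilizing HPMC suspension vehicle and given orally once daily for 4 days (4 × 50 mg/kg). Parasitemia reduction was expressed as % relative to untreated control mice. Mean survival time in days was also recorded.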

Sequence of Voltage-gated inwardly rectifying potassium channel KCNH2 (Q12809 whole entry): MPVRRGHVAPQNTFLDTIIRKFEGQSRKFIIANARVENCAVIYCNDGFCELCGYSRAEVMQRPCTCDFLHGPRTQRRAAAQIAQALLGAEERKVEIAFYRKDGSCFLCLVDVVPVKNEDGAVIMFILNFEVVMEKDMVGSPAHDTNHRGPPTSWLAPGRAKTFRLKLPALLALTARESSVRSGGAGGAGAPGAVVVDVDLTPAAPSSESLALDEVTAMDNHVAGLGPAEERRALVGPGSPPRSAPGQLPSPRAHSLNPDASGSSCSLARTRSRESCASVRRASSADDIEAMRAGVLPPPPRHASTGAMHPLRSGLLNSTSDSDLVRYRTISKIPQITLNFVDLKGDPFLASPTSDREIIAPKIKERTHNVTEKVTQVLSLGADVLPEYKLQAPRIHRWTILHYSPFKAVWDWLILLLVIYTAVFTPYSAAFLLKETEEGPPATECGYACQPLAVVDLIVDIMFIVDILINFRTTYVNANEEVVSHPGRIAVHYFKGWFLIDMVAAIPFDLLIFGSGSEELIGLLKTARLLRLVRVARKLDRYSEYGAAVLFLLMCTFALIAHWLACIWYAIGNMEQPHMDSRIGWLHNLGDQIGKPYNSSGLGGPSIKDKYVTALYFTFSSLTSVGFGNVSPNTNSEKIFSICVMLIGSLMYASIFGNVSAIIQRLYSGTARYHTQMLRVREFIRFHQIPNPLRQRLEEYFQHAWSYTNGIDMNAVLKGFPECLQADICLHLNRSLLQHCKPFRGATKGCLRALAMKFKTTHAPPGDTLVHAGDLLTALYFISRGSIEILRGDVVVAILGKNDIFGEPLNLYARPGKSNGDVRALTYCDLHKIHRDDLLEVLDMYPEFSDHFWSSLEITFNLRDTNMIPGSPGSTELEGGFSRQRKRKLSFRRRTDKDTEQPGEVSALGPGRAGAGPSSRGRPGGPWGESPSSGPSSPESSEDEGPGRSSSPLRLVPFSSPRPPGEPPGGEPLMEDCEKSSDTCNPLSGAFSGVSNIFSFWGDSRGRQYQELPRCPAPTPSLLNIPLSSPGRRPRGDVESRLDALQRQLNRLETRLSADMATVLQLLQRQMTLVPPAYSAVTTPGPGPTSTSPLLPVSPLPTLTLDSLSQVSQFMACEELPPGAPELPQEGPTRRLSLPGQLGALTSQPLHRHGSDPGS

Structure (SMILES)	IC50 [1]	IC50 [2]	solubility [3]	solubility [4]	remaining at 0.5 h, 0.1 µM [5]	further results
Nc1nc(N2CCC(O)CC2)c2sc(-c3ccc(C(F)(F)F)cc3)cc2n1	> 2.54 µM					
CNc1nc(NCCCN)c2sc(-c3ccc(C(F)(F)F)cc3)cc2n1	> 2.61 µM	> 2.61 µM				
CNc1nc(NCCCO)c2sc(-c3ccc(C(F)(F)F)cc3)cc2n1	0.111 µM	0.233 µM				
CNc1nc(OCCCN(C)C)c2sc(-c3ccc(C(F)(F)F)cc3)cc2n1	1.83 µM	> 2.44 µM	0.174 mg/mL (≈ 424 µM)	0.174 mg/mL (≈ 424 µM)		
CNc1nc(NCCN2CCNCC2)c2sc(-c3ccc(C(F)(F)F)cc3)cc2n1	0.034 µM	0.037 µM	0.203 mg/mL (≈ 465 µM)	0.115 mg/mL (≈ 263 µM)	100%	
CNc1nc(NCCCN2CCOCC2)c2sc(-c3ccc(C(F)(F)F)cc3)cc2n1	0.043 µM		0.196 mg/mL (≈ 434 µM)	0.096 mg/mL (≈ 213 µM)		half-life at 0.1 µM [6]: 0.398 h; microsomal CLint at 0.1 µM [7]: 72.4 µL/min/mg
CNc1nc(NCCN2CCOCC2)c2sc(-c3ccc(C(F)(F)F)cc3)cc2n1	0.08 µM	0.121 µM	0.213 mg/mL (≈ 487 µM)	0.042 mg/mL (≈ 96 µM)	51%	
CNc1nc(N)c2sc(-c3ccc(C(F)(F)F)cc3)cc2n1	1.16 µM		> 0.1 mg/mL	0.0031 mg/mL (≈ 9.56 µM)		chromatographic logD [8]: 3.4
CNc1nc(NCC(F)(F)F)c2sc(-c3ccc(C(F)(F)F)cc3)cc2n1	0.047 µM	0.138 µM	0.028 mg/mL (≈ 68.9 µM)	< 0.005 mg/mL	75%	IC50 [9]: > 33 µM
CNc1nc(NC(C)(C)C)c2sc(-c3ccc(C(F)(F)F)cc3)cc2n1	0.116 µM		0.0016 mg/mL (≈ 4.21 µM)	< 0.0016 mg/mL		chromatographic logD [8]: > 5.3; half-life at 0.1 µM [6]: 2.07 h; microsomal CLint at 0.1 µM [7]: 14 µL/min/mg
CNc1nc(NC2CC2)c2sc(-c3ccc(C(F)(F)F)cc3)cc2n1	0.137 µM	0.447 µM	0.12 mg/mL (≈ 329 µM)	< 0.005 mg/mL		half-life at 0.1 µM [6]: 1.15 h; microsomal CLint at 0.1 µM [7]: 25.2 µL/min/mg
CNc1nc(N2CCC(N)CC2)c2sc(-c3ccc(C(F)(F)F)cc3)cc2n1	0.042 µM		> 0.2 mg/mL	0.017 mg/mL (≈ 41.7 µM)	93%	Activity [10]: Non-toxic; Ratio IC50 [11]: >100; Activity [12]: Non-toxic; AUC/dose [13]: 7.63 min.ug/ml/(mg/kg); Cmax [14]: 3.69 µM; AUC(0-t) at 24 h [15]: 78.2 µM·h; MSD [16]: 7 days; Activity [17]: 81%
CNc1nc(N2CCNCC2)c2sc(-c3ccc(C(F)(F)F)cc3)cc2n1	0.095 µM					
CNc1nc(NC2CCNCC2)c2sc(-c3ccc(C(F)(F)F)cc3)cc2n1	0.019 µM	0.024 µM	0.218 mg/mL (≈ 535 µM)	0.147 mg/mL (≈ 361 µM)	84%	Activity [10]: Non-toxic; Ratio IC50 [11]: >100; Activity [12]: Non-toxic; AUC/dose [13]: 4.24 min.ug/ml/(mg/kg); Cmax [14]: 2.47 µM; AUC(0-t) at 24 h [15]: 25 µM·h; MSD [16]: 12 days; Activity [17]: 99.7%
CNc1nc(NC2CCOCC2)c2sc(-c3ccc(C(F)(F)F)cc3)cc2n1	0.047 µM	0.14 µM	< 0.005 mg/mL	< 0.005 mg/mL	100%	
CNc1nc(Nc2cccc(C(N)=O)c2)c2sc(-c3ccc(C(F)(F)F)cc3)cc2n1	0.052 µM	0.113 µM	0.085 mg/mL (≈ 192 µM)	0.008 mg/mL (≈ 18 µM)	83%	
CNc1nc(-c2ccc(C(F)(F)F)cc2)c2sc(-c3ccc(C(F)(F)F)cc3)cc2n1	> 2.21 µM					
CN(C)CCCNc1nc(N)nc2cc(-c3ccc(C(F)(F)F)cc3)sc12	0.057 µM		0.21 mg/mL (≈ 531 µM)	0.148 mg/mL (≈ 374 µM)	94%	half-life at 0.1 µM [6]: 1.73 h; microsomal CLint at 0.1 µM [7]: 16.9 µL/min/mg
CN(C)CCCNc1nc(N(C)C)nc2cc(-c3ccc(C(F)(F)F)cc3)sc12	0.1 µM		0.212 mg/mL (≈ 501 µM)	0.168 mg/mL (≈ 397 µM)	66%	

Structure (SMILES)	IC50 [1]	IC50 [2]	solubility [3]	solubility [4]	remaining at 0.5 h, 0.1 µM [5]	further results
CN(C)CCCNc1ncnc2cc(-c3ccc(C(F)(F)F)cc3)sc12	0.5 µM		0.209 mg/mL (≈ 549 µM)	0.205 mg/mL (≈ 539 µM)	91%	
CN(C)CCCNc1nc(Cl)nc2cc(-c3ccc(C(F)(F)F)cc3)sc12	1.08 µM					
COc1nc(NCCCN(C)C)c2sc(-c3ccc(C(F)(F)F)cc3)cc2n1	1.39 µM	1.4 µM	0.214 mg/mL (≈ 521 µM)	< 0.005 mg/mL		half-life at 0.1 µM [6]: > 1.67 h; microsomal CLint at 0.1 µM [7]: < 17 µL/min/mg
CN(C)CCCNc1nc(NCc2ccccc2)nc2cc(-c3ccc(C(F)(F)F)cc3)sc12	0.042 µM		0.208 mg/mL (≈ 428 µM)	< 0.005 mg/mL	100%	
CN(C)CCCNc1nc(N2CCNCC2)nc2cc(-c3ccc(C(F)(F)F)cc3)sc12	0.164 µM		0.198 mg/mL (≈ 426 µM)	0.178 mg/mL (≈ 383 µM)		half-life at 0.1 µM [6]: > 1.67 h; microsomal CLint at 0.1 µM [7]: < 17 µL/min/mg
CN(C)CCCNc1nc(N2CCOCC2)nc2cc(-c3ccc(C(F)(F)F)cc3)sc12	> 2.15 µM		0.211 mg/mL (≈ 453 µM)	< 0.005 mg/mL	92%	
CS(=O)(=O)c1ccc(-c2nc(N3CCNCC3)nc3cc(-c4ccc(C(F)(F)F)cc4)sc23)cc1	1.46 µM		0.174 mg/mL (≈ 336 µM)	< 0.005 mg/mL		
Nc1nc(NC2CCNCC2)c2sc(-c3ccc(C(F)(F)F)cc3)cc2n1	0.025 µM	0.024 µM	0.168 mg/mL (≈ 427 µM)	0.168 mg/mL (≈ 427 µM)	100%	chromatographic logD [8]: 2.4; half-life at 0.1 µM [6]: > 2.5 h; microsomal CLint at 0.1 µM [7]: < 11.6 µL/min/mg; Activity [12]: Non-toxic; MSD [16]: 7 days; Activity [17]: 78%
Nc1nc(NC2CCCNC2)c2sc(-c3ccc(C(F)(F)F)cc3)cc2n1 (centres undefined)	0.036 µM		0.125 mg/mL (≈ 318 µM)	0.125 mg/mL (≈ 318 µM)	69%	
CN1CCC(Nc2nc(N)nc3cc(-c4ccc(C(F)(F)F)cc4)sc23)CC1	0.05 µM		0.147 mg/mL (≈ 361 µM)	0.147 mg/mL (≈ 361 µM)	95%	
Nc1nc(NC2CCCCC2)c2sc(-c3ccc(C(F)(F)F)cc3)cc2n1	0.168 µM					
Nc1nc(NC2CCNC2)c2sc(-c3ccc(C(F)(F)F)cc3)cc2n1 (centres undefined)	0.1 µM	0.116 µM	0.155 mg/mL (≈ 409 µM)	0.155 mg/mL (≈ 409 µM)		half-life at 0.1 µM [6]: > 2.5 h; microsomal CLint at 0.1 µM [7]: < 11.6 µL/min/mg; IC50 [9]: 2.4 µM
Nc1nc(NC2CNC2)c2sc(-c3ccc(C(F)(F)F)cc3)cc2n1	0.936 µM					
Nc1nc(NC2CCOCC2)c2sc(-c3ccc(C(F)(F)F)cc3)cc2n1	0.451 µM		< 0.005 mg/mL	< 0.005 mg/mL	98%	IC50 [9]: 0.7 µM
Nc1nc(NC2CCS(=O)(=O)CC2)c2sc(-c3ccc(C(F)(F)F)cc3)cc2n1	0.678 µM					
Nc1nc(N2CCC(N)CC2)c2sc(-c3ccc(C(F)(F)F)cc3)cc2n1	0.02 µM	0.033 µM	0.134 mg/mL (≈ 341 µM)	0.134 mg/mL (≈ 341 µM)	100%	chromatographic logD [8]: 2.4; half-life at 0.1 µM [6]: > 2.5 h; microsomal CLint at 0.1 µM [7]: < 11.6 µL/min/mg; Activity [10]: Non-toxic; Ratio IC50 [11]: >100; AUC/dose [13]: 2.63 min.ug/ml/(mg/kg); Cmax [14]: 1.36 µM; AUC(0-t) at 24 h [15]: 21.6 µM·h; MSD [16]: 26 days; Activity [17]: 99.8%; IC50 [9]: 6.1 µM
N#CC1CCN(c2nc(N)nc3cc(-c4ccc(C(F)(F)F)cc4)sc23)CC1	> 2.48 µM					
Nc1nc(N2CCC(F)(F)CC2)c2sc(-c3ccc(C(F)(F)F)cc3)cc2n1	> 2.38 µM					
C[C@H]1[C@H](OC(=O)CCC(=O)O)O[C@@H]2O[C@@]3(C)CC[C@H]4[C@H](C)CC[C@@H]1[C@@]24OO3 [ARTESUNATE]	0.004 µM	0.003 µM				
